Assay results reported in ChEMBL document CHEMBL2407081, “Discovery of potent, isoform-selective inhibitors of histone deacetylase containing chiral heterocyclic capping groups and a N-(2-aminophenyl)benzamide binding unit” (J Med Chem, 2013).
In brackets after ≈: the same amount, converted by molar mass. Activity calls are given as the source filed them. No cut-off for these calls is given here.

Columns and labels:
[1] = molecular target: Histone deacetylase 3/NCoR1 (Homo sapiens) (UniProt O15379+O75376); experiment: Inhibition of recombinant HDAC3-NCoR1 (unknown origin) assessed as slow tight binding at 0.02 to 20 uM; format: protein-complex assay
Cytochrome P450 2C19 = Cytochrome P450 2C19 (Homo sapiens, UniProt P33261); experiment: Inhibition of CYP2C19 (unknown origin); format: ADME
Jurkat [2] = experiment: Cell cycle arrest in human Jurkat cells assessed as accumulation at S phase at 1 uM after 24 hrs by FITC/propidium iodide staining-based FACS flow cytometric analysis (reference value: 22.3%); format: functional
Summary of the method: (§1)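 HeLa and Jurkat human cells were cultured for 24 h with compound at two concentrations. The control was an equal volume of the DMSO diluent. Cellular DNA and protein content were then measured by flow cytometry, and the percentage of cells in sub-G1, G0/G1, S and G2/M was read out.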

Jurkat [3] = experiment: Cell cycle arrest in human Jurkat cells assessed as accumulation at sub-G1 phase at 1 uM after 24 hrs by FITC/propidium iodide staining-based FACS flow cytometric analysis (reference value: 6.8%); format: functional; summary of the method: as §1
HCT-116 = experiment: Cytotoxicity against human HCT116 cells assessed as growth inhibition by measuring cellular ATP level after 72 hrs by cell-titer glo assay; format: functional, cell-based; settings: HCT-116, 72 h
A549 = experiment: Cytotoxicity against human A549 cells assessed as growth inhibition by measuring cellular ATP level after 72 hrs by cell-titer glo assay; format: functional, cell-based; settings: A549, 72 h
Jurkat [4] = experiment: Cell cycle arrest in human Jurkat cells assessed as accumulation at G2/M phase at 10 uM after 24 hrs by FITC/propidium iodide staining-based FACS flow cytometric analysis (reference value: 13.2%); format: functional; summary of the method: as §1
Cytochrome P450 3A4 [5] = molecular target: T1, Cytochrome P450 3A4 (Homo sapiens, UniProt P08684); experiment: Inhibition of CYP3A4 (unknown origin) using vivid green as substrate; format: ADME
Jurkat [6] = experiment: Induction of apoptosis in human Jurkat cells assessed as PARP cleavage at 1 to 10 uM after 24 hrs by Western blot analysis; format: functional, cell-based
HeLa = experiment: Cell cycle arrest in human HeLa cells assessed as accumulation at G2/M phase at 10 uM after 24 hrs by FITC/propidium iodide staining-based FACS flow cytometric analysis; format: functional; summary of the method: as §1
[7] = molecular target: Histone deacetylase 3/NCoR1 (Homo sapiens, UniProt O15379); experiment: Inhibition of recombinant HDAC3-NCoR1 (unknown origin) using MAL as substrate incubated for 3 hrs prior to substrate addition measured after 60 mins by fluorescence plate reader analysis; format: protein-complex assay
Jurkat [8] = experiment: Cell cycle arrest in human Jurkat cells assessed as accumulation at sub-G1 phase at 10 uM after 24 hrs by FITC/propidium iodide staining-based FACS flow cytometric analysis (reference value: 2%); format: functional; summary of the method: as §1
Jurkat [9] = experiment: Cell cycle arrest in human Jurkat cells assessed as accumulation at G2/M phase at 1 uM after 24 hrs by FITC/propidium iodide staining-based FACS flow cytometric analysis (reference value: 14.4%); format: functional; summary of the method: as §1
Jurkat [10] = experiment: Cell cycle arrest in human Jurkat cells assessed as accumulation at G0/G1 phase at 1 uM after 24 hrs by FITC/propidium iodide staining-based FACS flow cytometric analysis (reference value: 55.5%); format: functional; summary of the method: as §1
[11] = Kinetic solubility of the compound; format: physicochemical; settings: read-out: Kinetic_solubility
Summary of the method: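 Solubility was measured by chemiluminescent nitrogen detection.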

[12] = Lipophilicity, log D of the compound at pH 7.4; format: physicochemical; settings: buffer
[13] = molecular target: T2, Protein deacetylase HDAC6 (Homo sapiens, UniProt Q9UBN7); experiment: Inhibition of recombinant His-tagged HDAC6 (unknown origin) using Fluor-de-Lys SIRT1 as substrate incubated for 3 hrs prior to substrate addition measured after 60 mins by fluorescence plate reader analysis
T2 sequence (Q9UBN7 whole entry): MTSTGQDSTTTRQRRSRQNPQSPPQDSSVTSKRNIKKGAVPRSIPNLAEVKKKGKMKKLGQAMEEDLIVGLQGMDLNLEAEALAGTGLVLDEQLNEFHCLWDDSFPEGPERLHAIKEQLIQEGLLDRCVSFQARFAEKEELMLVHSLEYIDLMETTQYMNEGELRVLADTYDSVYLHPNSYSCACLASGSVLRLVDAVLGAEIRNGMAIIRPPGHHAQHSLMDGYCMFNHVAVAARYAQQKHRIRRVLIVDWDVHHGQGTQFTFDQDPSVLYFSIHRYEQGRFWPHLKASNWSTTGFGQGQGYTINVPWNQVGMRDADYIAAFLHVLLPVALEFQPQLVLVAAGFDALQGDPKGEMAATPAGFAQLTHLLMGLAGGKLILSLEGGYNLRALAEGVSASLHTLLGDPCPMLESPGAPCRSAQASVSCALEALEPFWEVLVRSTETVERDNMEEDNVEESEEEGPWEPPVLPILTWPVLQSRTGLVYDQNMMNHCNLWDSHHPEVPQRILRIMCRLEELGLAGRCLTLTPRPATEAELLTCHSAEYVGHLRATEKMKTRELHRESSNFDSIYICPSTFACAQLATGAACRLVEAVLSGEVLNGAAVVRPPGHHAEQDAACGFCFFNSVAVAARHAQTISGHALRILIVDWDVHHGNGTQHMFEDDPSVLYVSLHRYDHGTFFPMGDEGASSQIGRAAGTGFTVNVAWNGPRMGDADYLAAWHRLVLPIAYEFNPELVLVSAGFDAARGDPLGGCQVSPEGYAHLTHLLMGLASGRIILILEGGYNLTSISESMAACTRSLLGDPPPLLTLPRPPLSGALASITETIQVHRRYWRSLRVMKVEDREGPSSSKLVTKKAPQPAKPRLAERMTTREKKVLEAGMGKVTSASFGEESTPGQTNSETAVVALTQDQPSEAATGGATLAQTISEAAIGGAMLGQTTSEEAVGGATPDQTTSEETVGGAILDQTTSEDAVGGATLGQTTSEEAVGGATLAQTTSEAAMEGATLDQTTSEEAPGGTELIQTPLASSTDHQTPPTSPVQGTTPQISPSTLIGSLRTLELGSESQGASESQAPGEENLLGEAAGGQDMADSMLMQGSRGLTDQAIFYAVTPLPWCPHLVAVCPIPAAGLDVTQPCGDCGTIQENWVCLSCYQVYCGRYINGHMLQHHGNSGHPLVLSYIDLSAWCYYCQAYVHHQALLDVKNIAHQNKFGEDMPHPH

Jurkat [14] = experiment: Cell cycle arrest in human Jurkat cells assessed as accumulation at G0/G1 phase at 10 uM after 24 hrs by FITC/propidium iodide staining-based FACS flow cytometric analysis (reference value: 69.5%); format: functional; summary of the method: as §1
Cytochrome P450 3A4 [15] = molecular target: T1, Cytochrome P450 3A4; experiment: Inhibition of CYP3A4 (unknown origin) using vivid red as substrate; format: ADME
MCF7 = experiment: Cytotoxicity against human MCF7 cells assessed as growth inhibition by measuring cellular ATP level after 72 hrs by cell-titer glo assay; format: functional, cell-based; settings: MCF7, 72 h
[16] = Permeability of the compound by PAMPA; format: ADME; settings: read-out: permeability
Jurkat [17] = experiment: Cell cycle arrest in human Jurkat cells assessed as accumulation at S phase at 10 uM after 24 hrs by FITC/propidium iodide staining-based FACS flow cytometric analysis (reference value: 15.3%); format: functional; summary of the method: as §1

T1 sequence (P08684 whole entry): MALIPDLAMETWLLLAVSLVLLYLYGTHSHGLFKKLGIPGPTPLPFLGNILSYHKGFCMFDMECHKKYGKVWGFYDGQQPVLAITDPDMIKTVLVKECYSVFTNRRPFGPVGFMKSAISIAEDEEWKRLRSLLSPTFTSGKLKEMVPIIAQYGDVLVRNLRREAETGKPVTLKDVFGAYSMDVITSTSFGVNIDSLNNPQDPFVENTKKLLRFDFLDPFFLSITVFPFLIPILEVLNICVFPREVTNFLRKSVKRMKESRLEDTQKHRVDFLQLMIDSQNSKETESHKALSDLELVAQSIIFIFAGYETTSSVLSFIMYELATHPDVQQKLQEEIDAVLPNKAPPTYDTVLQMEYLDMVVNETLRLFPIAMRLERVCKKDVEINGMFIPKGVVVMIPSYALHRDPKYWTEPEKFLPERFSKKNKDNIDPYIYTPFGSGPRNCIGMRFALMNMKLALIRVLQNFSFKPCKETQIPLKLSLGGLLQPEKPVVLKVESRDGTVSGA
Cytochrome P450 2C19, sequence (P33261 whole entry): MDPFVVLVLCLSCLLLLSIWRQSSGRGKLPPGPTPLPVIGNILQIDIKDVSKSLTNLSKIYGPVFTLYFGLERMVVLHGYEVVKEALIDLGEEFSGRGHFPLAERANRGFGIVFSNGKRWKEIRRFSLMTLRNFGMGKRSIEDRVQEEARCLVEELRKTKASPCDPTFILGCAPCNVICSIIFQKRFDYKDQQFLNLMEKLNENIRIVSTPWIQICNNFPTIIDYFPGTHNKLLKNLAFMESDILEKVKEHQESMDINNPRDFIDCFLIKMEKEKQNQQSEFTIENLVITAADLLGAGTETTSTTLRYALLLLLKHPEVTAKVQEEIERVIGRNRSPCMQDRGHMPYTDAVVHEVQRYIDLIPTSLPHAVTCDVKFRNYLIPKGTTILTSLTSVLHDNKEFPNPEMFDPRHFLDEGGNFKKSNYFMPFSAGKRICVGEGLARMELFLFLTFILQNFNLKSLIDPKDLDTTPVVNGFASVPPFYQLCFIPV
Histone deacetylase 3/NCoR1, sequence (O15379 whole entry): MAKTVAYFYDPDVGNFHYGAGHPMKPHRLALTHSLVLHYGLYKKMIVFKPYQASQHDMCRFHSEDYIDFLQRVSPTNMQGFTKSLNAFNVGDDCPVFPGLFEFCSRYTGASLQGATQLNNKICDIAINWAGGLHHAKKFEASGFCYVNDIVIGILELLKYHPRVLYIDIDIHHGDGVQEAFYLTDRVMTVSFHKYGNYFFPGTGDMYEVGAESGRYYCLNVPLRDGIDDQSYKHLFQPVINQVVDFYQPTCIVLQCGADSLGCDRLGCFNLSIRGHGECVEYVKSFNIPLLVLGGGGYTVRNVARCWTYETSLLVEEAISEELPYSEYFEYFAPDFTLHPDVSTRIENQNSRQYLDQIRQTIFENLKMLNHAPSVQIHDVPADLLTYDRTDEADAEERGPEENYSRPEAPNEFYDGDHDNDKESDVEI
Histone deacetylase 3/NCoR1, sequence (O75376 whole entry, further chain): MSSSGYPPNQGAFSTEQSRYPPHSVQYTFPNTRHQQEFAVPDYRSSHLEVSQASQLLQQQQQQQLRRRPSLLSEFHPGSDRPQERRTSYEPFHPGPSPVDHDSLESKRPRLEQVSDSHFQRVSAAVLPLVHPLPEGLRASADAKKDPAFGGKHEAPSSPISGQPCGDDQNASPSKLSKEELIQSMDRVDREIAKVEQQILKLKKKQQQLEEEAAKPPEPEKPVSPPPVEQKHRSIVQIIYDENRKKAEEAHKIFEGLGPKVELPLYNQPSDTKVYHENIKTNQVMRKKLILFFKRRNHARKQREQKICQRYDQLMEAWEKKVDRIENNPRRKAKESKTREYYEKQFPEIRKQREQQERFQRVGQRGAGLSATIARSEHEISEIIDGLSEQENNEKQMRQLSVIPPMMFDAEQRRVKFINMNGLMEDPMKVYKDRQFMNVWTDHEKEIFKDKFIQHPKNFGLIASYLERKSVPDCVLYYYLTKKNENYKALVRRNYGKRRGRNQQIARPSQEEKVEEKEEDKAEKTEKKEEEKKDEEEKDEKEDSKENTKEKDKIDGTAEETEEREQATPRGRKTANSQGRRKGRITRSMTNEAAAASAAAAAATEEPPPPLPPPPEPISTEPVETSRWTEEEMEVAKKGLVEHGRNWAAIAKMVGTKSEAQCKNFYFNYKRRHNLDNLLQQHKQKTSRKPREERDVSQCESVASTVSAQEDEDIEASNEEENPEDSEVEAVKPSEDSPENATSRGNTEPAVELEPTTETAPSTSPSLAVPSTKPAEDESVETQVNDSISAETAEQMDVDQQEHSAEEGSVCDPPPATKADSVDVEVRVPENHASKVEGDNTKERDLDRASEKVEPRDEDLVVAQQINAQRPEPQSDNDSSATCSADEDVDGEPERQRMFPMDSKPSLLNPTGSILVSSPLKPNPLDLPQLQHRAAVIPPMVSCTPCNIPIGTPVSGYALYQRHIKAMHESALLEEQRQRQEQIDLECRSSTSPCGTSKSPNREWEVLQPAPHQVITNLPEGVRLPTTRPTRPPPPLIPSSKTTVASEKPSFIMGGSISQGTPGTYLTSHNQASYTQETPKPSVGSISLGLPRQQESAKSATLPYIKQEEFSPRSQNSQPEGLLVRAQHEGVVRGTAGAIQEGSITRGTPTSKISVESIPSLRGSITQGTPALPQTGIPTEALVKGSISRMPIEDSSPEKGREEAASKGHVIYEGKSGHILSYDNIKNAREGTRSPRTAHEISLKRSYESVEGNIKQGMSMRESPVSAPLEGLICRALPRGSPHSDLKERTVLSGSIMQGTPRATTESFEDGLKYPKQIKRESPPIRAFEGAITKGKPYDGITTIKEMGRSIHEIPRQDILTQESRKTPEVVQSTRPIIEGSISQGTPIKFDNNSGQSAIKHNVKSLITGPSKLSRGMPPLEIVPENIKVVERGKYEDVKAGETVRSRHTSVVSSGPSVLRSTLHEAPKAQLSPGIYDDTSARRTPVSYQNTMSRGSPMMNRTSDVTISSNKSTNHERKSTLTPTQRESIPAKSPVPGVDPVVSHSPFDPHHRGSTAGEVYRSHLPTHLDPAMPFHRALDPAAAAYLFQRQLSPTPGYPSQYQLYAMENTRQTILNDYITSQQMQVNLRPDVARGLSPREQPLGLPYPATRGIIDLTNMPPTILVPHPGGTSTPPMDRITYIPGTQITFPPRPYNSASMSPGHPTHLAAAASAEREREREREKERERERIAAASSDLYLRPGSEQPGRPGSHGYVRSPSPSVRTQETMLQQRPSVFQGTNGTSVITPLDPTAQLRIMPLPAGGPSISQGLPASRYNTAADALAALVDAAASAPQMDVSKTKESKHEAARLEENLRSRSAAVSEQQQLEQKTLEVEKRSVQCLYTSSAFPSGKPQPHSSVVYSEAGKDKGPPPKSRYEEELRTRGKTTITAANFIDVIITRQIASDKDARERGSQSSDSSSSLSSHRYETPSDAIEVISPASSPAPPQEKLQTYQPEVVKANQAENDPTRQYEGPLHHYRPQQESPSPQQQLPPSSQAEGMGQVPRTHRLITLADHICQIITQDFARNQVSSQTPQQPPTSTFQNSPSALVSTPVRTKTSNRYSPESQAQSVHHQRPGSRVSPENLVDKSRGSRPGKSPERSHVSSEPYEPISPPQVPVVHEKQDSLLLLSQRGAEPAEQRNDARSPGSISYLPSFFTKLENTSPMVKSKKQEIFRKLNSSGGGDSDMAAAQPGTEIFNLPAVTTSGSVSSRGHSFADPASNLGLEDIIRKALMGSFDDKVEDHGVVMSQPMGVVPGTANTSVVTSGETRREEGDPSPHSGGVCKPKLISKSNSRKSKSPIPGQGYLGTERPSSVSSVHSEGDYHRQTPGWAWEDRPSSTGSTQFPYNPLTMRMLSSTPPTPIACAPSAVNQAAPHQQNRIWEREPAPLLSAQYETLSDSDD

## Nc1ccccc1NC(=O)c1ccc(CNC2=N[C@@H](c3ccccc3)CS2)cc1
[1]
  inhibition: Active
Cytochrome P450 2C19
  IC50: 32 µM
Jurkat [2]
  Activity: 6.2%
Jurkat [3]
  Activity: 36.6%
HCT-116
  IC50: 2.17 µM
A549
  IC50: 5.78 µM
Jurkat [4]
  Activity: 16.9%
Cytochrome P450 3A4 [5]
  IC50: 16 µM
Jurkat [6]
  Activity: Active
HeLa
  Activity: Active
[7]
  IC50: 0.012 µM
Jurkat [8]
  Activity: 19.5%
Jurkat [9]
  Activity: 9.1%
Jurkat [10]
  Activity: 48.1%
[11]
  solubility kinetic: 239 µM (≈ 96.2 µg/mL)
[12]
  logD: 4.24
[13]
  IC50: > 20 µM
Jurkat [14]
  Activity: 28.5%
Cytochrome P450 3A4 [15]
  IC50: 25 µM
MCF7
  IC50: 5.43 µM
[16]
  Papp: 51 ×10⁻⁶ cm/s
Jurkat [17]
  Activity: 35.1%
